Assay results from ChEMBL document CHEMBL5058577, “EUbOPEN Chemogenomics Library 2 (Multiplex)” (2022).

Test system: U2OS
Assay: Multiplex assay against U2OS
Assay type: toxicity, cell-based
Conditions: human
How it was run: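 Values for tubulin, mitochondrial-mass and membrane-permeability phenotypes are per cents of cells with healthy nuclei. These cells were identified by CellPathfinder machine-learning gating of live cells that had been stained at seeding with Hoechst33342, BioTracker Green Microtubule Cytoskeleton Dye, MitoTracker Red and Annexin V Alexa Fluor 680 and imaged on a CQ1 microscope at 37°C and 5% CO2 after compound addition. The gating first set Hoechst high-intensity objects apart from normal cells, then split normal cells into healthy, pyknosed or fragmented nuclei, and pyknosed cells into mitotic or apoptotic.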

[1] = 12 h, 1 µM, compound concentration 1 uM, replicate 1
[2] = 12 h, 1 µM, compound concentration 1 uM, replicate 2
[3] = 12 h, 10 µM, compound concentration 10 uM, replicate 1
[4] = 12 h, 10 µM, compound concentration 10 uM, replicate 2
[5] = 24 h, 1 µM, compound concentration 1 uM, replicate 1
[6] = 24 h, 1 µM, compound concentration 1 uM, replicate 2
[7] = 24 h, 10 µM, compound concentration 10 uM, replicate 1
[8] = 24 h, 10 µM, compound concentration 10 uM, replicate 2
[9] = 48 h, 1 µM, compound concentration 1 uM, replicate 1
[10] = 48 h, 1 µM, compound concentration 1 uM, replicate 2
[11] = 48 h, 10 µM, compound concentration 10 uM, replicate 1
[12] = 48 h, 10 µM, compound concentration 10 uM, replicate 2

c1cc(OCCCN2CCCCC2)ccc1CN1CCCCC1 [JNJ-5207852]
Population Apoptotic (%) [1]: 76% | Population Fragmented Nuclei (%) [1]: 29% | Population Healthy Nuclei (%) [1]: 65% | Population Hoechst High Intensity Objects (%) [1]: 2% | Population Membrane Permeable-Phenotype (%) [1]: 5% | Population Mitochondria Different-Phenotype (%) [1]: 3% | Population Mitotic Cells (%) [1]: 23% | Population Normal (%) [1]: 97% | Population Pyknosed Nuclei (%) [1]: 5% | Population Tubulin-Different-Phenotype (%) [1]: 3% | Total Cell Count [1]: 253 | Population Apoptotic (%) [2]: 58% | Population Fragmented Nuclei (%) [2]: 25% | Population Healthy Nuclei (%) [2]: 62% | Population Hoechst High Intensity Objects (%) [2]: 0% | Population Membrane Permeable-Phenotype (%) [2]: 7% | Population Mitotic Cells (%) [2]: 41% | Population Normal (%) [2]: 99% | Population Pyknosed Nuclei (%) [2]: 11% | Total Cell Count [2]: 106 | Population Apoptotic (%) [3]: 73% | Population Fragmented Nuclei (%) [3]: 34% | Population Healthy Nuclei (%) [3]: 57% | Population Hoechst High Intensity Objects (%) [3]: 2% | Population Membrane Permeable-Phenotype (%) [3]: 5% | Population Mitochondria Different-Phenotype (%) [3]: 3% | Population Mitotic Cells (%) [3]: 26% | Population Normal (%) [3]: 97% | Population Pyknosed Nuclei (%) [3]: 8% | Population Tubulin-Different-Phenotype (%) [3]: 3% | Total Cell Count [3]: 228 | Population Apoptotic (%) [4]: 85% | Population Fragmented Nuclei (%) [4]: 13% | Population Healthy Nuclei (%) [4]: 80% | Population Hoechst High Intensity Objects (%) [4]: 4% | Population Membrane Permeable-Phenotype (%) [4]: 7% | Population Mitochondria Different-Phenotype (%) [4]: 9% | Population Mitotic Cells (%) [4]: 14% | Population Normal (%) [4]: 95% | Population Pyknosed Nuclei (%) [4]: 6% | Population Tubulin-Different-Phenotype (%) [4]: 6% | Total Cell Count [4]: 120 | Population Apoptotic (%) [5]: 84% | Population Fragmented Nuclei (%) [5]: 25% | Population Healthy Nuclei (%) [5]: 65% | Population Hoechst High Intensity Objects (%) [5]: 1% | Population Membrane Permeable-Phenotype (%) [5]: 3% | Population Mitochondria Different-Phenotype (%) [5]: 2% | Population Mitotic Cells (%) [5]: 16% | Population Normal (%) [5]: 98% | Population Pyknosed Nuclei (%) [5]: 8% | Population Tubulin-Different-Phenotype (%) [5]: 2% | Total Cell Count [5]: 287 | Population Apoptotic (%) [6]: 66% | Population Fragmented Nuclei (%) [6]: 21% | Population Healthy Nuclei (%) [6]: 68% | Population Hoechst High Intensity Objects (%) [6]: 0% | Population Membrane Permeable-Phenotype (%) [6]: 4% | Population Mitotic Cells (%) [6]: 33% | Population Normal (%) [6]: 100% | Population Pyknosed Nuclei (%) [6]: 10% | Population Tubulin-Different-Phenotype (%) [6]: 4% | Total Cell Count [6]: 119 | Population Apoptotic (%) [7]: 82% | Population Fragmented Nuclei (%) [7]: 28% | Population Healthy Nuclei (%) [7]: 62% | Population Hoechst High Intensity Objects (%) [7]: 1% | Population Membrane Permeable-Phenotype (%) [7]: 4% | Population Mitochondria Different-Phenotype (%) [7]: 3% | Population Mitotic Cells (%) [7]: 17% | Population Normal (%) [7]: 98% | Population Pyknosed Nuclei (%) [7]: 8% | Population Tubulin-Different-Phenotype (%) [7]: 3% | Total Cell Count [7]: 271 | Population Apoptotic (%) [8]: 84% | Population Fragmented Nuclei (%) [8]: 10% | Population Healthy Nuclei (%) [8]: 80% | Population Membrane Permeable-Phenotype (%) [8]: 8% | Population Mitochondria Different-Phenotype (%) [8]: 5% | Population Mitotic Cells (%) [8]: 15% | Population Tubulin-Different-Phenotype (%) [8]: 8% | Total Cell Count [8]: 157 | Population Apoptotic (%) [9]: 82% | Population Fragmented Nuclei (%) [9]: 21% | Population Healthy Nuclei (%) [9]: 69% | Population Hoechst High Intensity Objects (%) [9]: 2% | Population Membrane Permeable-Phenotype (%) [9]: 4% | Population Mitochondria Different-Phenotype (%) [9]: 2% | Population Mitotic Cells (%) [9]: 17% | Population Normal (%) [9]: 97% | Population Pyknosed Nuclei (%) [9]: 8% | Population Tubulin-Different-Phenotype (%) [9]: 4% | Total Cell Count [9]: 400 | Population Apoptotic (%) [10]: 76% | Population Fragmented Nuclei (%) [10]: 19% | Population Healthy Nuclei (%) [10]: 71% | Population Hoechst High Intensity Objects (%) [10]: 3% | Population Membrane Permeable-Phenotype (%) [10]: 9% | Population Mitochondria Different-Phenotype (%) [10]: 4% | Population Mitotic Cells (%) [10]: 23% | Population Normal (%) [10]: 96% | Population Tubulin-Different-Phenotype (%) [10]: 3% | Total Cell Count [10]: 152 | Population Apoptotic (%) [11]: 86% | Population Fragmented Nuclei (%) [11]: 22% | Population Healthy Nuclei (%) [11]: 70% | Population Hoechst High Intensity Objects (%) [11]: 2% | Population Membrane Permeable-Phenotype (%) [11]: 7% | Population Mitochondria Different-Phenotype (%) [11]: 3% | Population Mitotic Cells (%) [11]: 13% | Population Normal (%) [11]: 97% | Population Pyknosed Nuclei (%) [11]: 6% | Population Tubulin-Different-Phenotype (%) [11]: 5% | Total Cell Count [11]: 345 | Population Apoptotic (%) [12]: 93% | Population Fragmented Nuclei (%) [12]: 14% | Population Healthy Nuclei (%) [12]: 78% | Population Hoechst High Intensity Objects (%) [12]: 1% | Population Membrane Permeable-Phenotype (%) [12]: 6% | Population Mitochondria Different-Phenotype (%) [12]: 2% | Population Mitotic Cells (%) [12]: 6% | Population Normal (%) [12]: 98% | Population Tubulin-Different-Phenotype (%) [12]: 4% | Total Cell Count [12]: 245

CN(C)c1ccnc2sc3c(=O)n(N4CCCCCC4)cnc3c12
Population Apoptotic (%) [1]: 81% | Population Fragmented Nuclei (%) [1]: 19% | Population Healthy Nuclei (%) [1]: 72% | Population Hoechst High Intensity Objects (%) [1]: 1% | Population Membrane Permeable-Phenotype (%) [1]: 4% | Population Mitochondria Different-Phenotype (%) [1]: 2% | Population Mitotic Cells (%) [1]: 18% | Population Normal (%) [1]: 98% | Population Pyknosed Nuclei (%) [1]: 7% | Population Tubulin-Different-Phenotype (%) [1]: 2% | Total Cell Count [1]: 284 | Population Apoptotic (%) [2]: 87% | Population Fragmented Nuclei (%) [2]: 16% | Population Healthy Nuclei (%) [2]: 77% | Population Membrane Permeable-Phenotype (%) [2]: 6% | Population Mitotic Cells (%) [2]: 12% | Population Pyknosed Nuclei (%) [2]: 6% | Total Cell Count [2]: 132 | Population Apoptotic (%) [3]: 41% | Population Fragmented Nuclei (%) [3]: 30% | Population Healthy Nuclei (%) [3]: 56% | Population Hoechst High Intensity Objects (%) [3]: 4% | Population Membrane Permeable-Phenotype (%) [3]: 30% | Population Mitochondria Different-Phenotype (%) [3]: 14% | Population Mitotic Cells (%) [3]: 58% | Population Normal (%) [3]: 95% | Population Pyknosed Nuclei (%) [3]: 12% | Population Tubulin-Different-Phenotype (%) [3]: 20% | Total Cell Count [3]: 249 | Population Apoptotic (%) [4]: 88% | Population Fragmented Nuclei (%) [4]: 18% | Population Healthy Nuclei (%) [4]: 71% | Population Hoechst High Intensity Objects (%) [4]: 5% | Population Membrane Permeable-Phenotype (%) [4]: 23% | Population Mitochondria Different-Phenotype (%) [4]: 27% | Population Mitotic Cells (%) [4]: 11% | Population Normal (%) [4]: 94% | Population Pyknosed Nuclei (%) [4]: 9% | Population Tubulin-Different-Phenotype (%) [4]: 22% | Total Cell Count [4]: 101 | Population Apoptotic (%) [5]: 87% | Population Fragmented Nuclei (%) [5]: 16% | Population Healthy Nuclei (%) [5]: 72% | Population Hoechst High Intensity Objects (%) [5]: 2% | Population Membrane Permeable-Phenotype (%) [5]: 3% | Population Mitochondria Different-Phenotype (%) [5]: 3% | Population Mitotic Cells (%) [5]: 12% | Population Normal (%) [5]: 97% | Population Pyknosed Nuclei (%) [5]: 10% | Population Tubulin-Different-Phenotype (%) [5]: 1% | Total Cell Count [5]: 326 | Population Apoptotic (%) [6]: 72% | Population Fragmented Nuclei (%) [6]: 15% | Population Healthy Nuclei (%) [6]: 76% | Population Membrane Permeable-Phenotype (%) [6]: 6% | Population Mitotic Cells (%) [6]: 27% | Population Pyknosed Nuclei (%) [6]: 7% | Population Tubulin-Different-Phenotype (%) [6]: 4% | Total Cell Count [6]: 150 | Population Apoptotic (%) [7]: 68% | Population Fragmented Nuclei (%) [7]: 28% | Population Healthy Nuclei (%) [7]: 56% | Population Hoechst High Intensity Objects (%) [7]: 4% | Population Membrane Permeable-Phenotype (%) [7]: 22% | Population Mitochondria Different-Phenotype (%) [7]: 15% | Population Mitotic Cells (%) [7]: 31% | Population Normal (%) [7]: 95% | Population Pyknosed Nuclei (%) [7]: 15% | Population Tubulin-Different-Phenotype (%) [7]: 14% | Total Cell Count [7]: 260 | Population Apoptotic (%) [8]: 100% | Population Fragmented Nuclei (%) [8]: 11% | Population Healthy Nuclei (%) [8]: 75% | Population Hoechst High Intensity Objects (%) [8]: 3% | Population Membrane Permeable-Phenotype (%) [8]: 23% | Population Mitochondria Different-Phenotype (%) [8]: 25% | Population Mitotic Cells (%) [8]: 0% | Population Normal (%) [8]: 96% | Population Pyknosed Nuclei (%) [8]: 13% | Population Tubulin-Different-Phenotype (%) [8]: 24% | Total Cell Count [8]: 108 | Population Apoptotic (%) [9]: 90% | Population Fragmented Nuclei (%) [9]: 17% | Population Healthy Nuclei (%) [9]: 74% | Population Hoechst High Intensity Objects (%) [9]: 2% | Population Membrane Permeable-Phenotype (%) [9]: 4% | Population Mitochondria Different-Phenotype (%) [9]: 1% | Population Mitotic Cells (%) [9]: 9% | Population Normal (%) [9]: 97% | Population Pyknosed Nuclei (%) [9]: 8% | Population Tubulin-Different-Phenotype (%) [9]: 2% | Total Cell Count [9]: 486 | Population Apoptotic (%) [10]: 92% | Population Fragmented Nuclei (%) [10]: 15% | Population Healthy Nuclei (%) [10]: 72% | Population Membrane Permeable-Phenotype (%) [10]: 5% | Population Mitochondria Different-Phenotype (%) [10]: 5% | Population Mitotic Cells (%) [10]: 7% | Population Pyknosed Nuclei (%) [10]: 11% | Total Cell Count [10]: 239 | Population Apoptotic (%) [11]: 68% | Population Fragmented Nuclei (%) [11]: 28% | Population Healthy Nuclei (%) [11]: 57% | Population Hoechst High Intensity Objects (%) [11]: 4% | Population Membrane Permeable-Phenotype (%) [11]: 15% | Population Mitochondria Different-Phenotype (%) [11]: 11% | Population Mitotic Cells (%) [11]: 31% | Population Normal (%) [11]: 95% | Population Pyknosed Nuclei (%) [11]: 14% | Population Tubulin-Different-Phenotype (%) [11]: 7% | Total Cell Count [11]: 325 | Population Apoptotic (%) [12]: 72% | Population Fragmented Nuclei (%) [12]: 15% | Population Healthy Nuclei (%) [12]: 61% | Population Hoechst High Intensity Objects (%) [12]: 9% | Population Membrane Permeable-Phenotype (%) [12]: 21% | Population Mitochondria Different-Phenotype (%) [12]: 19% | Population Mitotic Cells (%) [12]: 27% | Population Normal (%) [12]: 90% | Population Pyknosed Nuclei (%) [12]: 22% | Population Tubulin-Different-Phenotype (%) [12]: 23% | Total Cell Count [12]: 140
